Active and inactive are the calls of the source. The calls are words filed in the database; no cut-off is given here.
Legend:
PC-3 [1] = assay: Antiproliferative activity against human PC3 cells after 72 hrs by MTT assay; assay type: functional, cell-based; settings: PC-3, 72 h
Outline: (§1)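 Exponentially growing cells, 4×10^3/well, attached 24 h, then medium replaced with fresh medium holding graded compound concentrations for 72 h. MTT (5 mg/mL stock) added for 4 h, formazan dissolved in DMSO, absorbance at 570 nm; IC50 calculated from dose-response data.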

ECa-109 cell line = assay: Antiproliferative activity against human EC109 cells after 72 hrs by MTT assay; assay type: functional, cell-based; settings: ECa-109, 72 h; outline: as §1
MGC-803 = assay: Antiproliferative activity against human MGC803 cells after 72 hrs by MTT assay; assay type: functional, cell-based; settings: MGC-803, 72 h; outline: as §1
GES1 = assay: Antiproliferative activity against human GES-1 cells after 72 hrs by MTT assay; assay type: cell-based; settings: GES1, 72 h; outline: as §1
LNCaP = assay: Antiproliferative activity against human LNCAP cells after 72 hrs by MTT assay; assay type: functional, cell-based; outline: as §1
PC-3 [2] = assay: Inhibition of colony formation in human PC3 cells at 0.5 to 2 uM after 7 days by crystal violet staining-based assay; assay type: functional, cell-based
Outline: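 About 2000 PC-3 cells/well seeded, after 24 h medium replaced with compound-containing medium for 7 days. Colonies PBS-washed, fixed in 4% paraformaldehyde 30 min, crystal violet stained 30 min, destained with PBS before evaluation. Repeated three times.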

PC-3 [3] = assay: Cell cycle arrest in human PC3 cells assessed as accumulation of cells at G1 phase at 0.5 uM after 48 hrs by RNase/propidium iodide staining-based flow cytometric analysis (reference value: 61.95%); assay type: functional
PC-3 [4] = assay: Cell cycle arrest in human PC3 cells assessed as accumulation of cells at G2 phase at 0.5 uM after 48 hrs by RNase/propidium iodide staining-based flow cytometric analysis (reference value: 7.17%); assay type: functional
PC-3 [5] = assay: Cell cycle arrest in human PC3 cells assessed as accumulation of cells at S phase at 0.5 uM after 48 hrs by RNase/propidium iodide staining-based flow cytometric analysis (reference value: 30.89%); assay type: functional
PC-3 [6] = assay: Cell cycle arrest in human PC3 cells assessed as accumulation of cells at G1 phase at 1 uM after 48 hrs by RNase/propidium iodide staining-based flow cytometric analysis (reference value: 61.95%); assay type: functional
PC-3 [7] = assay: Cell cycle arrest in human PC3 cells assessed as accumulation of cells at G2 phase at 1 uM after 48 hrs by RNase/propidium iodide staining-based flow cytometric analysis (reference value: 7.17%); assay type: functional
PC-3 [8] = assay: Cell cycle arrest in human PC3 cells assessed as accumulation of cells at S phase at 1 uM after 48 hrs by RNase/propidium iodide staining-based flow cytometric analysis (reference value: 30.89%); assay type: functional
PC-3 [9] = assay: Cell cycle arrest in human PC3 cells assessed as accumulation of cells at G1 phase at 2 uM after 48 hrs by RNase/propidium iodide staining-based flow cytometric analysis (reference value: 61.95%); assay type: functional
PC-3 [10] = assay: Cell cycle arrest in human PC3 cells assessed as accumulation of cells at G2 phase at 2 uM after 48 hrs by RNase/propidium iodide staining-based flow cytometric analysis (reference value: 7.17%); assay type: functional
PC-3 [11] = assay: Cell cycle arrest in human PC3 cells assessed as accumulation of cells at S phase at 2 uM after 48 hrs by RNase/propidium iodide staining-based flow cytometric analysis (reference value: 30.89%); assay type: functional
PC-3 [12] = assay: Antimigratory activity in human PC3 cells after 48 hrs by wound-healing assay; assay type: functional, cell-based
Outline: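 PC-3 cells seeded at 3×10^5/well, grown to 80–90% confluence, monolayer scratched with pipette tip, washed, then exposed to compound (0, 0.5, 1.0, 2.0 μM) for 48 h. Wound photographed by inverted microscopy. At least three experiments.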

PC-3 [13] = assay: Anti-invasive activity in human PC3 cells after 48 hrs by matrigel-coated transwell assay; assay type: functional, cell-based
PC-3 [14] = assay: Antimigratory activity in human PC3 cells assessed as increase in E-cadherin at 0.5 to 2 uM after 48 hrs by Western blot analysis; assay type: functional, cell-based
Outline: (§2)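 PC-3 cells treated 48 h with compound at several concentrations, lysed in NP-40/SDS/deoxycholate buffer with PMSF. Equal lysate amounts resolved by SDS-PAGE, transferred to nitrocellulose, blocked in 5% milk 2 h, primary antibody overnight at 4 °C, HRP secondary, ECL detection; GAPDH as loading control.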

PC-3 [15] = assay: Antimigratory activity in human PC3 cells assessed as increase in occludin at 0.5 to 2 uM after 48 hrs by Western blot analysis; assay type: functional, cell-based; outline: as §2
PC-3 [16] = assay: Antimigratory activity in human PC3 cells assessed as decrease in N-Cadherin at 0.5 to 2 uM after 48 hrs by Western blot analysis; assay type: functional, cell-based; outline: as §2
PC-3 [17] = assay: Antimigratory activity in human PC3 cells assessed as decrease in vimentin at 0.5 to 2 uM after 48 hrs by Western blot analysis; assay type: functional, cell-based; outline: as §2
PC-3 [18] = assay: Induction of apoptosis in human PC3 cells assessed as cell rounding at 0.5 to 2 uM after 48 hrs by Hoechst 33258 staining-based fluorescence microscopic analysis; assay type: functional
Outline: (§3)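 PC-3 cells, 3×10^5/well, grown 48 h, then treated with compound at varying concentrations 48 h. Methanol-fixed ~20 min, stained with 5 ug/mL Hoechst-33258 in PBS with 0.5% Triton X-100 in dark ≥30 min; nuclear condensation/fragmentation scored by UV fluorescence microscopy.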

PC-3 [19] = assay: Induction of apoptosis in human PC3 cells assessed as chromatin shrinkage at 0.5 to 2 uM after 48 hrs by Hoechst 33258 staining-based fluorescence microscopic analysis; assay type: functional, cell-based; outline: as §3
PC-3 [20] = assay: Induction of apoptosis in human PC3 cells assessed as formation of apoptotic bodies at 0.5 to 2 uM after 48 hrs by Hoechst 33258 staining-based fluorescence microscopic analysis; assay type: functional, cell-based; outline: as §3
PC-3 [21] = assay: Induction of apoptosis in human PC3 cells assessed as viable cells at 0.5 uM after 48 hrs by AnnexinV-FITC/propidium iodide staining-based flow cytometric analysis (reference value: 99.1%); assay type: functional; settings: PC-3, 48 h, read-out: Activity
PC-3 [22] = assay: Induction of apoptosis in human PC3 cells assessed as early apoptotic cells at 0.5 uM after 48 hrs by AnnexinV-FITC/propidium iodide staining-based flow cytometric analysis (reference value: 0.3%); assay type: functional
PC-3 [23] = assay: Induction of apoptosis in human PC3 cells assessed as late apoptotic cells at 0.5 uM after 48 hrs by AnnexinV-FITC/propidium iodide staining-based flow cytometric analysis (reference value: 0.1%); assay type: functional
PC-3 [24] = assay: Induction of apoptosis in human PC3 cells assessed as necrotic cells at 0.5 uM after 48 hrs by AnnexinV-FITC/propidium iodide staining-based flow cytometric analysis (reference value: 0.5%); assay type: functional
PC-3 [25] = assay: Induction of apoptosis in human PC3 cells assessed as viable cells at 1 uM after 48 hrs by AnnexinV-FITC/propidium iodide staining-based flow cytometric analysis (reference value: 99.1%); assay type: functional; settings: PC-3, 48 h, read-out: Activity
PC-3 [26] = assay: Induction of apoptosis in human PC3 cells assessed as early apoptotic cells at 1 uM after 48 hrs by AnnexinV-FITC/propidium iodide staining-based flow cytometric analysis (reference value: 0.3%); assay type: functional
PC-3 [27] = assay: Induction of apoptosis in human PC3 cells assessed as late apoptotic cells at 1 uM after 48 hrs by AnnexinV-FITC/propidium iodide staining-based flow cytometric analysis (reference value: 0.1%); assay type: functional
PC-3 [28] = assay: Induction of apoptosis in human PC3 cells assessed as necrotic cells at 1 uM after 48 hrs by AnnexinV-FITC/propidium iodide staining-based flow cytometric analysis (reference value: 0.5%); assay type: functional
PC-3 [29] = assay: Induction of apoptosis in human PC3 cells assessed as viable cells at 2 uM after 48 hrs by AnnexinV-FITC/propidium iodide staining-based flow cytometric analysis (reference value: 99.1%); assay type: functional; settings: PC-3, 48 h, read-out: Activity
PC-3 [30] = assay: Induction of apoptosis in human PC3 cells assessed as early apoptotic cells at 2 uM after 48 hrs by AnnexinV-FITC/propidium iodide staining-based flow cytometric analysis (reference value: 0.3%); assay type: functional
PC-3 [31] = assay: Induction of apoptosis in human PC3 cells assessed as late apoptotic cells at 2 uM after 48 hrs by AnnexinV-FITC/propidium iodide staining-based flow cytometric analysis (reference value: 0.1%); assay type: functional
PC-3 [32] = assay: Induction of apoptosis in human PC3 cells assessed as necrotic cells at 2 uM after 48 hrs by AnnexinV-FITC/propidium iodide staining-based flow cytometric analysis (reference value: 0.5%); assay type: functional
PC-3 [33] = assay: Induction of apoptosis in human PC3 cells assessed as increase in caspase-9 activation after 48 hrs by Western blot analysis; assay type: functional, cell-based; outline: as §2
PC-3 [34] = assay: Induction of apoptosis in human PC3 cells assessed as increase in caspase-3 activation after 48 hrs by Western blot analysis; assay type: functional, cell-based; outline: as §2
PC-3 [35] = assay: Induction of apoptosis in human PC3 cells assessed as increase in cleaved PARP after 48 hrs by Western blot analysis; assay type: functional, cell-based; outline: as §2
PC-3 [36] = assay: Induction of apoptosis in human PC3 cells after 48 hrs by AnnexinV-FITC/propidium iodide staining-based flow cytometric analysis; assay type: functional, cell-based
PC-3 [37] = assay: Antimigratory activity in human PC3 cells after 24 hrs by transwell assay

CCOc1cc(-c2cccnc2)cc([C@H]2CC[C@H]3[C@@H]4CC=C5C[C@@H](O)CC[C@]5(C)[C@H]4CC[C@]23C)n1
IC50 (PC-3 [1]): 1.55 µM | IC50 (ECa-109 cell line): 5.32 µM | IC50 (MGC-803): 2.75 µM | IC50 (GES1): 7.76 µM | IC50 (LNCaP): 8.48 µM | inhibition (PC-3 [2]): Active | Activity (PC-3 [3]): 55.52% | Activity (PC-3 [4]): 10.92% | Activity (PC-3 [5]): 33.56% | Activity (PC-3 [6]): 55.44% | Activity (PC-3 [7]): 11.09% | Activity (PC-3 [8]): 33.48% | Activity (PC-3 [9]): 53.36% | Activity (PC-3 [10]): 10.87% | Activity (PC-3 [11]): 35.77% | Activity (PC-3 [12]): Dose-dependent effect | Activity (PC-3 [13]): Dose-dependent effect | Activity (PC-3 [14]): Active | Activity (PC-3 [15]): Active | Activity (PC-3 [16]): Active | Activity (PC-3 [17]): Active | Activity (PC-3 [18]): Active | Activity (PC-3 [19]): Active | Activity (PC-3 [20]): Active | viability at 0.5 µM (PC-3 [21]): 86.2% | Activity (PC-3 [22]): 10.7% | Activity (PC-3 [23]): 2.6% | Activity (PC-3 [24]): 0.5% | viability at 1 µM (PC-3 [25]): 76.7% | Activity (PC-3 [26]): 9.1% | Activity (PC-3 [27]): 11.7% | Activity (PC-3 [28]): 2.5% | viability at 2 µM (PC-3 [29]): 73.3% | Activity (PC-3 [30]): 7.3% | Activity (PC-3 [31]): 14.9% | Activity (PC-3 [32]): 4.6% | Activity (PC-3 [33]): Dose-dependent effect | Activity (PC-3 [34]): Dose-dependent effect | Activity (PC-3 [35]): Dose-dependent effect | Activity (PC-3 [36]): Dose-dependent effect | Activity (PC-3 [37]): Dose-dependent effect

— ChEMBL document CHEMBL4145468, “Synthesis and biological evaluation of new steroidal pyridines as potential anti-prostate cancer agents” (Eur J Med Chem, 2018)
